# Assay results: PubChem BioAssay
# Calls of active or inactive are those of the source.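 Rule for the calls, unless noted: active = inhibition at or above 50% at 10 µM; inactive = inhibition below 50%.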
# How the values were obtained:
# [1] = inhibitors of TNFa-induced NFkB p65 translocation, primary screen, imaging, HUVEC, MLSMR starter and 10KST1 sets (AID 438;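 active = inhibition above 20% together with a positive visual image hit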;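 note: compound added about 3h40 before a 20 min TNFalpha stimulation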;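 for inhibition: signal is the nuclear over cytoplasmic p65 intensity ratio per well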); settings: HUVEC TNFa-induced p65 nuclear translocation; cell count: measured here: nuclei count (cytotoxicity indicator), at 2.08 µM; inhibition: at 2 µM, stronger effect = higher value, 0% TNFa-plus-vehicle, 100% no-TNFa wells
# [2] = reduction of polyQ htt aggregates in cells – imaging, exon1htt(103Q)mCFP cells, high-content imaging, primary screen (AID 483;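 active = visual image review flags a hit and inhibition of aggregation exceeds 20%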;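 note: compound exposure lasted 3 days before fixation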;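 for nuclei count: percent of the per-plate median nuclei count of sample wells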); settings: exon1htt(103Q)mCFP cell line, aggregate imaging, at 2 µM; inhibition of aggregation: stronger effect = higher value; nuclei count: measured here: cell count, toxicity
# [3] = endothelial E-selectin expression blockers – imaging, HUVEC, immunofluorescence, MLSMR starter and 10KST1 sets, primary screen (AID 487;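 active = visually confirmed hit in the image check and inhibition above 20%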;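 for inhibition: signal is fraction of cell area covered by stained E-selectin grains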;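 for nuclei count: 100% = median nuclei count of all wells on the same plate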); settings: HUVEC TNFalpha-induced E-selectin immunofluorescence imaging, at 2 µM; inhibition: stronger effect = higher value; nuclei count: measured here: cell number, toxicity
# [4] = molecular target: Voltage-gated potassium channel subunit beta-2 (Rattus norvegicus) (UniProt P62483); assay: inhibitors of rat Kvbeta2 reductase activity – biochemical, NADPH fluorescence, primary screen (AID 622;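 active = fluorescence slope higher than the sample average by over 3 SD, cut at about -0.22 in these data, passing the limit was not always enough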;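 note: slope of raw intensity against log time taken from 70 to 1610 s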); settings: recombinant KvBeta, 4-cyanobenzaldehyde reduction, at 10 µM, stronger effect = higher value
# Voltage-gated potassium channel subunit beta-2 (Rattus norvegicus), sequence (P62483 whole entry, looked up): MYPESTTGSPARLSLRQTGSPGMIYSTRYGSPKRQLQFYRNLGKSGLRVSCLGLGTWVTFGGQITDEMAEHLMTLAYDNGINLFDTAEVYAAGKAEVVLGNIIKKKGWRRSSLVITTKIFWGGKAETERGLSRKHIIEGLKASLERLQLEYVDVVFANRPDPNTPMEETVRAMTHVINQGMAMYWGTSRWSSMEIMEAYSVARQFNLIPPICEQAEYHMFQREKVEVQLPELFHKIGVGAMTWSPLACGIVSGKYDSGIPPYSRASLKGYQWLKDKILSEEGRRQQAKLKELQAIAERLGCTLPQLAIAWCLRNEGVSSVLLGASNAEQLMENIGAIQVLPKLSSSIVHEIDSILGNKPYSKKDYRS
# [5] = molecular target: Voltage-gated potassium channel subunit beta-2 (Rattus norvegicus) (UniProt P62483); assay: enhancers of rat Kvbeta2 NADPH turnover – biochemical, NADPH fluorescence, primary screen (AID 623;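 active = NADPH fluorescence slope more negative than the mean of all samples by about 3 SD, 99.7% confidence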;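 note: fluorescence intensity change per second fitted from 20 to 320 s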); settings: Recombinant KvBeta, NADPH fluorescence decrease slope, 10 min; at 10 µM; stronger effect = lower value
# [6] = molecular target: Alpha-2C adrenergic receptor (Homo sapiens) (UniProt P18825); assay: compounds altering alpha2C-coupled GIRK flux – cell-based, HEK293 alpha2C/GIRK1/2, thallium flux, primary screen (AID 624;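 active = fluorescence slope after compound addition differing from the mean of all screened samples at 99.7% confidence, in either direction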;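 note: slope of fluorescence ratio to pre-addition baseline per second over 15 to 24 s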); settings: thallium flux BTC fluorescence, at 10 µM, actives lie on both sides
# Alpha-2C adrenergic receptor (Homo sapiens), sequence (P18825 whole entry, looked up): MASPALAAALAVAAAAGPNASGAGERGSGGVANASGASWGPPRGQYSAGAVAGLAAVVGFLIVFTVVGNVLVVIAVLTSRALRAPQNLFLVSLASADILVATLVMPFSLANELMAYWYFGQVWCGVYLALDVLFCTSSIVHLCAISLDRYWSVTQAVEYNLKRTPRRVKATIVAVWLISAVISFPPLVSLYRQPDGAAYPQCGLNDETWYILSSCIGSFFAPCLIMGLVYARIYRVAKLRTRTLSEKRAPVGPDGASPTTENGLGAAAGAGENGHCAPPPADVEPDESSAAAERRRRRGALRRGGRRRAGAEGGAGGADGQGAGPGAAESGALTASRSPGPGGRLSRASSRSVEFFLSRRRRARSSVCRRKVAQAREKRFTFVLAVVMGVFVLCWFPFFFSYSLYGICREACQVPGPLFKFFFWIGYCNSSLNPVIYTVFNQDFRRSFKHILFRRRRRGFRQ
# [7] = inhibitors of larval lipid processing in zebrafish, primary screen, whole organism, PED6 fluorescence, gall bladder and intestine (AID 686;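 active = a full or partial loss of lipid-probe fluorescence in the fish gall bladder, intestine or both, judged by eye; inactive = no fluorescence loss, or compound toxic to the fish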;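 note: larvae 5 to 7 days old with five fish per well; signal comes from phospholipase A2 cleavage of quenched PED6 carried via bile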); settings: Zebrafish larvae PED6 lipid processing, fluorescence scoring; screened at 20 µM (by protocol)
# In short: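 Incubation: overnight exposure of larvae to compound plus PED6 / Test system: live zebrafish larvae aged 5-7 days, whole organism / Amount: 5 larvae per well / Read-out basis: visual per-well fluorescence inhibition score / Signal: visual fluorescence microscopy scoring of gall bladder, gut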
# [8] = blockers of RIG-like receptor reporter activation – cell-based, Sendai virus stimulus, luciferase, 10K MLSCN set, TLR/RLR signaling modifier project, primary screen (AID 602276); settings: HEK293 RL24 IRF3 luciferase reporter, at 10 µM, stronger effect = higher value;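 note: firefly luciferase from ISG56 promoter only with Renilla not read in this screen; 0% = Sendai virus plus DMSO and 100% = medium plus DMSO without virus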
# [9] = TLR3 IRF3 reporter activation blockers – cell-based, poly I:C stimulus, luciferase, 10K MLSCN set, primary screen (AID 602277;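 active = inhibition of the reporter signal at or above 50%; inactive = inhibition below 50%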); settings: HEK293-TLR3 RL24 IRF3 luciferase reporter, at 10 µM, stronger effect = higher value
Structure (SMILES),cell count [1],inhibition [1],inhibition of aggregation [2],nuclei count [2] [%],inhibition [3],nuclei count [3] [%],fluorescence slope [4],NADPH fluorescence slope [5],slope [6],outcome [7],inhibition [8],inhibition [9]
COc1ccc(C(=O)NCCC(C)C)cc1S(=O)(=O)N1CCOCC1,229,-32.8% (inactive),0.6% (inactive),66.7,25.8% (inactive),109,-0.355 (inactive),6.5e-06 (inactive),0.00454 (inactive),inactive,17.2% (inactive),19.8% (inactive)
O=C(CSc1nnc(-c2ccco2)n1CC1CCCO1)N1CCCCC1 (centres undefined),375,1.4% (inactive),9.7% (inactive),102,-41% (inactive),107,-0.378 (inactive),-6.2e-05 (inactive),0.00431 (inactive),inactive,13.1% (inactive),11.6% (inactive)
CCCN1CCN(C(=O)Cn2cccc2C(=O)c2ccccc2)CC1,568,5.4% (inactive),-4.9% (inactive),109,-0.1% (inactive),108,-0.405 (inactive),-5.8e-05 (inactive),0.00424 (inactive),inactive,7.77% (inactive),11.7% (inactive)
CSc1ccccc1NC(=O)CN(c1ccccc1)S(=O)(=O)N(C)C,429,-0.8% (inactive),1.4% (inactive),96,4.1% (inactive),140,-0.356 (inactive),3.3e-06 (inactive),0.00624 (inactive),inactive,15.6% (inactive),20.5% (inactive)
COC(=O)c1ccc(CSc2nc3ccccc3s2)o1,483,-6.3% (inactive),-4% (inactive),126,-0.4% (inactive),104,-0.47 (inactive),-1.1e-05 (inactive),0.00436 (inactive),inactive,-35.6% (inactive),-50.2% (inactive)
COc1cccc(OCc2nnc(SCC(=O)OCc3ccccc3)o2)c1,328,3.3% (inactive),1.6% (inactive),99.2,-31.4% (inactive),108,-0.267 (inactive),-4.9e-06 (inactive),0.00652 (inactive),inactive,10.1% (inactive),7.69% (inactive)
N#Cc1c(N)oc(-c2cccs2)c1-c1cccs1,508,2.6% (inactive),-9.8% (inactive),93.1,-29.4% (inactive),120,-0.306 (inactive),-3e-05 (inactive),0.00454 (inactive),inactive,-45.9% (inactive),50.6% (active)
CCCn1c(=O)c(C(=O)NCc2ccccn2)c(O)c2ccccc21,345,4.2% (inactive),-20.9% (inactive),111,-32.3% (inactive),108,-0.403 (inactive),-9e-05 (inactive),0.00521 (inactive),inactive,-22.2% (inactive),-53.3% (inactive)
Cc1nn(C(=O)c2ccccc2)c2c1C(=O)CC(C)(C)C2,380,1.3% (inactive),-11.8% (inactive),104,-114% (inactive),112,-0.419 (inactive),-1e-05 (inactive),0.00514 (inactive),inactive,18.8% (inactive),17.1% (inactive)
C#CCOC(=O)C1C2C=CC(C2)C1C(=O)O (centres undefined),394,9.9% (inactive),7.3% (inactive),87.7,-317% (inactive),115,-0.341 (inactive),-6.5e-05 (inactive),0.00609 (inactive),inactive,4.82% (inactive),0.62% (inactive)
CCOC(=O)c1ccc(CNC(=O)C(Cc2c[nH]c3ccccc23)NC(C)=O)o1 (centres undefined),444,-0.3% (inactive),-11.1% (inactive),122,-52.8% (inactive),167,-0.369 (inactive),-4.9e-06 (inactive),0.00652 (inactive),inactive,17% (inactive),29.3% (inactive)
CN(c1ccccc1C(=O)NCC1CCCO1)S(C)(=O)=O (centres undefined),314,3.8% (inactive),4.6% (inactive),94.8,-12.5% (inactive),93.8,-0.444 (inactive),-3.7e-05 (inactive),0.00536 (inactive),inactive,15.7% (inactive),14.6% (inactive)
COc1ccc(NC(=O)N2CCC(c3nc(-c4cccs4)no3)CC2)cc1,486,-35.7% (inactive),1.4% (inactive),56.4,-41.5% (inactive),102,-0.36 (inactive),-5.2e-05 (inactive),0.00458 (inactive),inactive,-1.92% (inactive),-22% (inactive)
CCOC(=O)c1ccc(NC(=O)N2CCN(Cc3cccc(F)c3)CC2)cc1,688,-1.4% (inactive),-19% (inactive),97.2,-126% (inactive),109,-0.424 (inactive),-5e-05 (inactive),0.00506 (inactive),inactive,5.73% (inactive),7.2% (inactive)
CC1(C)C2CCC1(C)C(OC(=O)CSc1nc(N)cc(=O)[nH]1)C2 (centres undefined),473,6.5% (inactive),4% (inactive),103,-343% (inactive),136,-0.367 (inactive),-4.6e-05 (inactive),0.00448 (inactive),inactive,3.84% (inactive),8.04% (inactive)
CCOC(=O)n1c(=O)oc2cc(S(=O)(=O)N3CCCCC3)ccc21,419,14.8% (inactive),-1% (inactive),103,35.2% (inactive),81.5,-0.294 (inactive),-1.1e-05 (inactive),0.00583 (inactive),inactive,8.09% (inactive),16.3% (inactive)
O=C(NCCCN1CCOCC1)c1cc(-c2ccc(Cl)cc2)on1,264,-1.8% (inactive),-1.6% (inactive),102,-8.4% (inactive),113,-0.294 (inactive),1.2e-05 (inactive),0.00493 (inactive),inactive,6.84% (inactive),-3.16% (inactive)
O=C(/C=C/N1CCOCC1)c1ccc(-c2ccccc2)cc1,617,-4.7% (inactive),8.3% (inactive),112,33.9% (inactive),101,-0.398 (inactive),-4.3e-05 (inactive),0.00595 (inactive),inactive,-22.9% (inactive),-53.1% (inactive)
Cc1cc(C(=O)Nc2c(C)n(C)n(-c3ccccc3)c2=O)c(C)o1,330,-1.4% (inactive),5.3% (inactive),101,2% (inactive),100,-0.412 (inactive),-7.3e-05 (inactive),0.00524 (inactive),inactive,17% (inactive),14.7% (inactive)
CC(OC(=O)CNC(=O)C12CC3CC(CC(C3)C1)C2)C(=O)Nc1ccc(N2CCOCC2)cc1 (centres undefined),663,4.1% (inactive),3.3% (inactive),110,-47.1% (inactive),111,-0.448 (inactive),-5.7e-05 (inactive),0.00563 (inactive),inactive,-2.61% (inactive),-14.5% (inactive)
O=C(Nc1ccc2c(c1)OCO2)N1CCN(c2ncccn2)CC1,342,10.3% (inactive),-5.6% (inactive),107,-38.9% (inactive),118,-0.421 (inactive),-3.9e-06 (inactive),0.00535 (inactive),inactive,-23.4% (inactive),-41.5% (inactive)
CCOC(=O)N1CCN(C(=O)c2cnn(-c3ccccc3)c2NC(=O)c2ccccc2F)CC1,397,12.1% (inactive),1.7% (inactive),117,-69.8% (inactive),106,-0.34 (inactive),-3.7e-05 (inactive),0.00614 (inactive),inactive,16% (inactive),17.2% (inactive)
COCCN(CCOC)C(=O)CCn1c(=O)oc2ccccc21,589,3.3% (inactive),2.1% (inactive),107,37.7% (inactive),100,-0.462 (inactive),-5.7e-05 (inactive),0.00623 (inactive),inactive,17.5% (inactive),8.78% (inactive)
COc1ccc(S(=O)(=O)NCCSCc2ccco2)cc1Cl,362,4.4% (inactive),13% (inactive),94,13.2% (inactive),108,-0.424 (inactive),-6.4e-06 (inactive),0.00484 (inactive),inactive,20.4% (inactive),19.9% (inactive)
O=C1CCC(C(=O)N(Cc2ccco2)C2(C(=O)NC3CCCC3)CCCCC2)N1 (centres undefined),428,-6.8% (inactive),-16.4% (inactive),116,-39.9% (inactive),139,-0.428 (inactive),4.8e-06 (inactive),0.00488 (inactive),inactive,5.55% (inactive),13.4% (inactive)
c1n[nH]c(SCCCCSc2ncn[nH]2)n1,512,-30.6% (inactive),-15.1% (inactive),108,24% (inactive),113,-0.452 (inactive),-7e-05 (inactive),0.00417 (inactive),inactive,15.9% (inactive),13% (inactive)
Cc1nnc(SCc2cccc(Oc3ccccc3)c2)n1N,701,-4.2% (inactive),2.8% (inactive),108,-59.1% (inactive),105,-0.384 (inactive),-3e-05 (inactive),0.00543 (inactive),inactive,-4.43% (inactive),98.8% (active)
